Measurements as given in ChEMBL document CHEMBL2380295, “Structure-activity studies on the side chain of a simplified analog of aplysiatoxin (aplog-1) with anti-proliferative activity” (Bioorg Med Chem, 2013).

Legend:
[1] = Octanol-water partition coefficient, log P of the compound by HPLC analysis; type: physicochemical
Outline: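 log P was estimated from HPLC retention, with column dead time measured using unretained formamide.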

[2] = molecular target: Protein kinase C delta type (Homo sapiens, UniProt Q05655); assay: Inhibition of [3H]PDBu binding to PKCdelta-C1A domain peptide (unknown origin)
Outline: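 Competitive [3H]PDBu binding used 14 or 40 nM PKCδ C1 peptide and 20 nM [3H]PDBu (19.6 Ci/mmol), in 50 mM Tris-maleate (pH 7.4 at 4 °C) with 50 µg/mL phosphatidylserine, 3 mg/mL bovine γ-globulin and varied inhibitor concentrations. IC50 was taken as 50% inhibition of specific binding. Ki was derived by the Sharkey–Blumberg method.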

Human gammaherpesvirus 4 [3] = assay: Induction of EBV-early antigen expressed in human Raji cells at 10^-6 M after 48 hrs by immunofluorescence assay relative to control; type: organism-based; details: human gammaherpesvirus 4, raji, 1 µM
Outline: (§1)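 Raji B-lymphoblastoid cells (5 × 10^5/mL) in RPMI 1640 with 10% FBS, with 4 mM sodium n-butyrate as synergist and test compound at 10^-7 or 10^-6 M (final DMSO 0.4%). Incubated 48 h at 37 °C under 5% CO2. Smears were stained by indirect immunofluorescence using NPC patient serum and FITC anti-human IgG. At least 500 cells counted; % EA-positive recorded; n = 3, SEM.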

Human gammaherpesvirus 4 [4] = assay: Induction of EBV-early antigen expressed in human Raji cells at 10^-7 M after 48 hrs by immunofluorescence assay relative to control; type: organism-based; details: human gammaherpesvirus 4, raji, 0.1 µM; outline: as §1

Chain of Protein kinase C delta type (Q05655 whole entry, the tested form may be a part): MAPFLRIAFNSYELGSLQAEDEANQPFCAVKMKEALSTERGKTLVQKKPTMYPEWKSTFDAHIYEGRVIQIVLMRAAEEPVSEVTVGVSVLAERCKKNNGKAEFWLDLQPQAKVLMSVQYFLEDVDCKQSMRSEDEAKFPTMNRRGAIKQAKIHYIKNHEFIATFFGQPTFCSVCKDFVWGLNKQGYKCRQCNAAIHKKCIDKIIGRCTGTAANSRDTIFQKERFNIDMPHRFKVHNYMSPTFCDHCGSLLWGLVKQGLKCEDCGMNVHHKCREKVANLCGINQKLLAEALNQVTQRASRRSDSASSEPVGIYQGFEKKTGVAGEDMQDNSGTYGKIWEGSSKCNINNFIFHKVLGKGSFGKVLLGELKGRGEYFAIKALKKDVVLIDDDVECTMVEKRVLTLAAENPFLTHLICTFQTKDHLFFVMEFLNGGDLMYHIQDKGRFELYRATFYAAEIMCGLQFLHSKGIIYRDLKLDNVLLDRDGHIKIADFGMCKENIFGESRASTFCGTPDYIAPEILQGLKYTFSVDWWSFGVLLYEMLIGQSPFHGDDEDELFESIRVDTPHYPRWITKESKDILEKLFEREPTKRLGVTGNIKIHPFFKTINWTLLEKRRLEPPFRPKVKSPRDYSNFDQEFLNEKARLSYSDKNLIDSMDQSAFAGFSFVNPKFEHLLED

SMILES: CO[C@@H](CC[C@H](C)[C@H]1O[C@@]23C[C@H](OC(=O)C[C@H]([C@@H](C)O)OC(=O)C[C@](O)(O2)[C@H](C)CC3(C)C)[C@@H]1C)c1cc(O)ccc1Br [APLYSIATOXIN]
- logP [1]: 5.4

SMILES: CO[C@@H](CC[C@H](C)[C@H]1O[C@@]23C[C@H](OC(=O)C[C@H]([C@@H](C)O)OC(=O)C[C@](O)(O2)[C@H](C)CC3(C)C)[C@@H]1C)c1cccc(O)c1 [DEBROMOAPLYSIATOXIN]
- Ki [2]: 9.7 nM

SMILES: CCCCCCCCCCCCCC(=O)O[C@@H]1[C@@H](C)[C@@]2(O)[C@@H](C=C(CO)C[C@]3(O)C(=O)C(C)=C[C@@H]23)[C@@H]2C(C)(C)[C@]12OC(C)=O [PHORBOL MYRISTATE ACETATE]
- Activity (Human gammaherpesvirus 4 [3]): 31.5%
- Activity (Human gammaherpesvirus 4 [4]): 29.4%
